Test [1] addresses T1, E-selectin (Homo sapiens) (UniProt P16581).
T1 sequence (whole entry): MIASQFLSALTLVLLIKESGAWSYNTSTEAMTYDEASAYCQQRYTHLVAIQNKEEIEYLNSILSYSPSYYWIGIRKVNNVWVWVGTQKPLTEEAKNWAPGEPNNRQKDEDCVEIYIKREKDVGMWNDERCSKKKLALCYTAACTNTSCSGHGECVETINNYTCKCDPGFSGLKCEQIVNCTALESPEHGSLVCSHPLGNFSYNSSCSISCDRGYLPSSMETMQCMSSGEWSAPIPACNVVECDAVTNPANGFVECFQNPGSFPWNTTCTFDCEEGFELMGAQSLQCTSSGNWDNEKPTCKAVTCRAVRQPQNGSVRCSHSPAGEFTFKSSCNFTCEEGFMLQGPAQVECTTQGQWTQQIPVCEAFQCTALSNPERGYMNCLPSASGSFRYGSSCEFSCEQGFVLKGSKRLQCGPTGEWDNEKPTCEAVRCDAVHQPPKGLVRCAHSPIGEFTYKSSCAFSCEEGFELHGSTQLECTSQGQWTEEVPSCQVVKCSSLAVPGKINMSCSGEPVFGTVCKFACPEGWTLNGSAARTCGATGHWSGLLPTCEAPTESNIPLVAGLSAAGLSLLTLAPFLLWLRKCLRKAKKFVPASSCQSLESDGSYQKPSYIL
Description: Binding affinity to E-selectin relative to (2S,4S,5R,6R)-5-acetamido-2-((2R,3S,4S,5R,6R)-3,5-dihydroxy-2-(hydroxymethyl)-6-((1R,2R)-2-((2S,3S,4R,5S,6S)-3,4,5-trihydroxy-6-methyl-tetrahydro-2H-pyran-2-yloxy)cyclohexyloxy)-tetrahydro-2H-pyran-4-yloxy)-4-hydroxy-6-((1R,2R)-1,2,3-trihydroxypropyl)-tetrahydro-2H-pyran-2-carboxylic acid. An outline of the steps: (§1)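 Competitive binding ELISA against E-selectin, run by a previously published procedure. A reference antagonist was included in the assay for relative comparison. The acid test compounds were purified by size exclusion chromatography to remove traces of polyanionic ion-exchange resin that could give false positives.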

The target of test [2] is T2, E-selectin (Homo sapiens, UniProt P16581).
T2 sequence (P16581 whole entry): T1 sequence (whole entry)
Description: Binding affinity to E-selectin. In outline:
as §1

As to `C[C@@H]1O[C@@H](O[C@@H]2CCCC[C@H]2O[C@@H]2O[C@H](CO)[C@H](O)[C@H](O[C@@H](CC34CC5CC(CC(C5)C3)C4)C(=O)O)[C@H]2O)[C@@H](O)[C@H](O)[C@@H]1O`, in test [1], the Activity worked out at 0.32.

For `C[C@@H]1O[C@@H](O[C@@H]2CCCC[C@H]2O[C@@H]2O[C@H](CO)[C@H](O)[C@H](O[C@H](CC34CC5CC(CC(C5)C3)C4)C(=O)O)[C@H]2O)[C@@H](O)[C@H](O)[C@@H]1O`, in test [1], the Activity is above 10.

As to `C[C@@H]1O[C@@H](O[C@@H]2CCCC[C@H]2O[C@@H]2O[C@H](CO)[C@H](O)[C@H](O[C@@H](Cc3ccccc3)C(=O)O)[C@H]2O)[C@@H](O)[C@H](O)[C@@H]1O`, the Activity in test [1] came out at 0.6.

Take `C[C@@H]1O[C@@H](O[C@@H]2CCCC[C@H]2O[C@@H]2O[C@H](CO)[C@H](O)[C@H](O[C@H](CC3CCCCC3)C(=O)O)[C@H]2O)[C@@H](O)[C@H](O)[C@@H]1O`: the Activity in test [1] is above 10.

In the case of `CC(=O)N[C@@H]1[C@@H](O[C@@H]2O[C@@H](C)[C@@H](O)[C@@H](O)[C@@H]2O)[C@H](O[C@@H]2O[C@H](CO)[C@H](O)[C@H](O[C@]3(C(=O)O)C[C@H](O)[C@@H](NC(C)=O)[C@H]([C@H](O)[C@H](O)CO)O3)[C@H]2O)[C@@H](CO)O[C@H]1O`, in test [2], the IC50 turned out to be 1000 µM. This counts as millimolar.

On to `C[C@@H]1O[C@@H](O[C@@H]2CCCC[C@H]2O[C@@H]2O[C@H](CO)[C@H](O)[C@H](OCC(=O)O)[C@H]2O)[C@@H](O)[C@H](O)[C@@H]1O`, for which the Activity in test [1] was above 10.

In test [1], `C[C@@H]1O[C@@H](O[C@@H]2CCCC[C@H]2O[C@@H]2O[C@H](CO)[C@H](O)[C@H](O[C@H](Cc3ccccc3)C(=O)O)[C@H]2O)[C@@H](O)[C@H](O)[C@@H]1O` displayed an Activity above 10.

Molecule `C[C@@H]1O[C@@H](O[C@@H]2CCCC[C@H]2O[C@@H]2O[C@H](CO)[C@H](O)[C@H](O[C@@H](CC3CCCCC3)C(=O)O)[C@H]2O)[C@@H](O)[C@H](O)[C@@H]1O` had an Activity in test [1] of 0.15.

`C[C@@H]1O[C@@H](O[C@@H]2CCCC[C@H]2O[C@@H]2O[C@H](CO)[C@H](O)[C@H](O[C@H](C)C(=O)O)[C@H]2O)[C@@H](O)[C@H](O)[C@@H]1O`: in test [1], the Activity is above 10.

Regarding `C[C@H](O[C@H]1[C@@H](O)[C@@H](CO)O[C@@H](O[C@@H]2CCCC[C@H]2O[C@@H]2O[C@@H](C)[C@@H](O)[C@@H](O)[C@@H]2O)[C@@H]1O)C(=O)O`, the Activity in test [1] stood at 2.4.

In test [2], `CC(=O)N[C@H]1[C@H]([C@H](O)[C@H](O)CO)O[C@@](O[C@H]2[C@@H](O)[C@@H](CO)O[C@@H](O[C@@H]3CCCC[C@H]3O[C@@H]3O[C@@H](C)[C@@H](O)[C@@H](O)[C@@H]3O)[C@@H]2O)(C(=O)O)C[C@@H]1O` displayed a half-inhibitory concentration (IC50) of 600 µM.

The IC50 is the point on the concentration scale where inhibition reaches its midpoint. High values mean weaker potency, low ones greater potency.
